# Source: PubChem (several laboratories)
# NR3A LBD binder – modulates the human NR3A ligand-binding domain. NR3A LBD differential scanning fluorimetry, Tm shift; 0% = protein alone, 100% = glycine-bound protein. Tm shift relative to glycine control, % at 25 µM. actives 2.5% (n = 340,000);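 active = melting temperature shift of at least 10% of the positive control shift, at one fixed dose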
# PAFAH1B3 inh – blocks human PAF acetylhydrolase 1B catalytic subunit 3. Q15102. recombinant PAFAH1B3, FP-rhodamine probe, fluorescence polarization. inhibition, % at 3.39 µM. actives 0.28% (n = 340,000);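 active = inhibition above the screen-wide average of all tested compounds plus 3 SD, cut at about 25% in these data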;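 also: 0% = enzyme with DMSO only and 100% = wells lacking PAFAH1B3 protein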
# Target sequence (Q15102 whole entry, looked up): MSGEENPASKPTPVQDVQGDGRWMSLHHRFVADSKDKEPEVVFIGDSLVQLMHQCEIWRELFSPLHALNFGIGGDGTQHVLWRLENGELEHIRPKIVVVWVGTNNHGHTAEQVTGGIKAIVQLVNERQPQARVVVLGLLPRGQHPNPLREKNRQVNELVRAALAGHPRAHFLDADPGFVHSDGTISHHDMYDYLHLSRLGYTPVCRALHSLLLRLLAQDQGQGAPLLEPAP
# PAFAH2 inh – PAFAH2 (human) inhibition; Q99487; recombinant PAFAH2, FP-rhodamine activity probe, fluorescence polarization; inhibition, % at 3.39 µM; actives 0.99% (n = 340,000);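 active = inhibition above the mean over all tested compounds plus 3 SD, cut at about 30% in these data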;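 also: inhibitors block probe labeling of enzyme so polarization drops; 0% = enzyme with DMSO and 100% = wells lacking PAFAH2 protein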
# pPAFAH FP inh – inhibitors of human plasma PAF acetylhydrolase (pPAFAH); actives 1.5% (n = 330,000); inhibition, % at 3.39 µM; AID 463082; recombinant pPAFAH, FP-rhodamine probe fluorescence polarization;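 active = inhibition above the mean inhibition across the screen plus 3 SD, cut at about 25% in these data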;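 also: inhibitors block binding of the rhodamine activity-based probe so polarization drops; 0% = enzyme with DMSO and 100% = wells lacking pPAFAH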
# UCH37 DUB inh – human UCH37 deubiquitinating enzyme inhibition | AID 588478 | actives 0.33% (n = 330,000) | inhibition, % (no concentration beside the values) | purified proteasome/UCH37, Ub-AMC cleavage fluorescence | Q9Y5K5;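 active = mean inhibition over replicate wells above about 20%, limit read from the data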;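 also: 0% = compound-free wells with enzyme and 100% = wells lacking proteasome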
# Target sequence (Q9Y5K5 whole entry, looked up): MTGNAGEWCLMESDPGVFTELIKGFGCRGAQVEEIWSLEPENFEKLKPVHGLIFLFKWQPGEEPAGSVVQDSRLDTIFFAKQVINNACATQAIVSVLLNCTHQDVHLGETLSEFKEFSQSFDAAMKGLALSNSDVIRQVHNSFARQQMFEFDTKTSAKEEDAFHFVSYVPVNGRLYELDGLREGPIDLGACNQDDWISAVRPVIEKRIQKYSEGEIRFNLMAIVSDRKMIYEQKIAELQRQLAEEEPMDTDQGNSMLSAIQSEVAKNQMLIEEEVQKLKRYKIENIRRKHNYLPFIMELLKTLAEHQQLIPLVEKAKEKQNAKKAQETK
#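 Material: human UCH37 enzyme supplied as purified proteasome complex / Amount: 0.15 nM proteasome as dispensed / Buffer or medium: pH 7.4 Tris-HCl (50 mM) with ovalbumin, ATP-MgCl2, DTT / Times: preincubation 30 min, reaction 25 min, room temperature / Technique: AMC fluorescence from Ub-AMC cleavage, excitation 355 nm, emission 460 nm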
# PAFAH1B2 inh – inhibitors of human PAFAH1B2 | P68402 | recombinant PAFAH1B2, FP-rhodamine activity probe, fluorescence polarization | inhibition, % at 3.39 µM | actives 1.2% (n = 340,000);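 active = inhibition above the mean of all tested compounds plus 3 SD, cut at about 24% in these data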;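 also: 0% = enzyme with DMSO and 100% = wells lacking PAFAH1B2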
# * hit, by the source's call; / = not tested or not shown. Rows were chosen to be rich in hits. Some 4.8% of all compounds tested hit in one or more screens of this group.
SMILES,NR3A LBD binder,PAFAH1B3 inh,PAFAH2 inh,pPAFAH FP inh,UCH37 DUB inh,PAFAH1B2 inh
O=C(Nc1ccc2c(c1)OCO2)c1cc(-c2cccc(O)c2)on1,3,8,6,6,1,3
O=C(NN=Cc1cccc(OCc2ccccc2)c1)c1ccc(Br)cc1,/,/,/,/,-1,/
S=C(NN=Cc1ccco1)NC1CC2CCC1C2 (centres undefined),/,/,/,/,1,/
C=CC[C@H](CC(=O)N(CCO)Cc1ccccc1)C(=O)N[C@H](COC(=O)[C@@H](CC=C)Cc1ccc(F)cc1)Cc1ccccc1,-14,3,-1,4,13,57*
C[C@@H]1CCC(=O)N(CC[C@H](N=[N+]=[N-])c2ccccc2)CC1,0,1,12,9,2,9
COC(=O)c1cc(NC(=S)Nc2cc(Cl)cc(Cl)c2)cc(C(=O)OC)c1,16*,-11,-13,-1,-4,0
CCOc1ncccc1C(=O)OCC(=O)NCc1ccc2c(c1)OCO2,1,-3,1,5,2,0
Cc1cc2c(C)nc(NN=Cc3ccc(F)cc3)nc2o1,/,/,/,/,-12,/
Cc1ccc(-c2cc3nc(-c4ccc(Br)cc4)cc(N)n3n2)cc1,39*,2,-5,-5,-45,2
CCNC(=O)ON=C1CCCCC1c1ccc([N+](=O)[O-])cc1[N+](=O)[O-] (centres undefined),/,/,/,/,8,/
COc1ccc(NC(=Nc2nc(C)cc(C)n2)NC(=O)c2ccccc2)cc1,/,/,/,/,1,/
CCc1sc(C(=O)Nc2cc(Cl)ccc2N2CCCCC2)cc1C,1,2,-5,-6,-4,-1
Cc1noc(C)c1S(=O)(=O)N1CCC(C(=O)Nc2ccc(OC(F)(F)F)cc2)CC1,-7,5,-4,3,2,2
CCOC(=O)NC(=O)/C(N=Nc1cccc(C(F)(F)F)c1)=C(\C)O,-4,/,/,1,0,/
O=C(N/N=C/c1cccc(OCc2ccccc2)c1)c1ccc(Br)cc1,1,1,-11,7,/,6
COc1ccccc1C=NNc1nc(C)c(C(C)=O)s1,/,/,/,/,-1,/
Cc1cc(-c2ccc(C=Nn3cnnc3)o2)c(C)c([N+](=O)[O-])c1,/,/,/,/,7,/
Cc1cc2c(cc1S(=O)(=O)Nc1ccc(OC(F)(F)F)cc1)OCC(=O)N2,-2,8,2,34*,4,14
O=C(CN1C(=O)S/C(=C\c2cc(Cl)c(O)c(Cl)c2)C1=O)Nc1ccccc1,12*,15,12,25*,3,1
NS(=O)(=O)c1ccc(NN=C2CCCCC2)c([N+](=O)[O-])c1,11*,0,3,7,4,1
COc1ccc(C=N/N=C2/NC(=O)CC(C(=O)O)S2)cc1 (centres undefined),/,/,/,/,11,/
C[C@H](CO)N1C[C@H](C)[C@@H](CN(C)S(=O)(=O)c2ccccc2)Oc2ccc(NC(=O)Nc3ccccc3)cc2C1=O,4,9,-9,6,2,-3
O=C(Nc1ccc(-c2nc3ccccc3s2)cc1)C1=COCCO1,30*,1,-14,0,-60,2
Cc1ccc(S(=O)(=O)N2CC(C(=O)O)=CC[C@H]2c2ccc3c(c2)OCO3)cc1,-1,4,3,1,-7,7
COc1cc(C(=O)OCC(C)=O)ccc1OCc1c(C)noc1C,-2,9,1,/,-1,2
SMILES,NR3A LBD binder,PAFAH1B3 inh,PAFAH2 inh,pPAFAH FP inh,UCH37 DUB inh,PAFAH1B2 inh
COC(=O)c1ccc(NC(=O)C2CCN(C(=O)c3cc(OC)c(OC)c(OC)c3)CC2)cc1,0,4,-4,1,-2,3
C(=NNc1nc2ccccc2[nH]1)c1c[nH]c2ccccc12,/,/,/,/,-4,/
COC(=O)c1cccc(NC(=O)COc2cccc([N+](=O)[O-])c2)c1,2,9,-9,2,33*,-2
O=C(N/C=C/c1ccco1)OCc1ccccc1,-1,10,5,26*,3,-2
CCCc1ccc(-c2cc(C(=O)NN3CCOCC3)c3ccccc3n2)cc1,-1,5,-3,-1,-21,2
O=C(CC1SC(=O)N(c2ccccc2)C1=O)Nc1ccc(Br)cc1 (centres undefined),30*,/,/,32*,4,/
O=C1NC(c2cccc(OCc3ccccc3)c2)Nc2ccccc21 (centres undefined),13*,4,3,/,/,6
COC(=O)c1ccc(CN(c2ccccn2)S(=O)(=O)c2ccccc2)cc1,1,1,-8,0,-16,-1
CCN(CC)S(=O)(=O)c1ccc2oc(C(=O)O)c(C)c2c1,13*,0,1,1,3,3
CCc1ccc2c(Cl)c(C(=O)N/N=C/c3c[nH]c4ccccc34)sc2c1,24*,12,-8,13,/,-4
Nc1nonc1-n1nnc(C(=O)NN=Cc2cccc(F)c2)c1-c1ccc2c(c1)OCO2,/,/,/,/,-2,/
C[C@H](CO)N1C[C@H](C)[C@@H](CN(C)C(=O)NC2CCCCC2)Oc2c(NC(=O)Nc3ccc(C(F)(F)F)cc3)cccc2C1=O,11*,-5,-4,1,5,8
Cc1oc2c(cc(NS(=O)(=O)c3ccc(Cl)cc3)c3ccccc32)c1C(=O)O,-5,9,11,/,4,11
CCC(O)(CC)C(=O)N(Nc1ccc(C)cc1)c1ccc(C)cc1,0,3,0,3,2,5
CCC1CCCC1=NNC(=O)c1ccoc1C (centres undefined),/,/,/,/,3,/
COc1ccccc1-c1ccc(C=NO)o1,/,/,/,/,1,/
O=C(N/N=C/c1c(Nc2cccc(C(F)(F)F)c2)nc2ccccn2c1=O)c1ccccc1[N+](=O)[O-],10*,6,-3,2,/,2
Cc1ccc(S(=O)(=O)n2c3ccc(Cl)cc3c3nc(C)sc32)cc1,27*,-4,-1,/,0,5
CCOc1ccc(NC(=O)Nc2cc(C(=O)O)ccc2N2CC3CC(C2)c2cccc(=O)n2C3)cc1 (centres undefined),11*,-4,-1,30*,5,3
CC(C)Cn1c(=O)c2ccccc2n2c(SCC(=O)N3c4ccccc4CC3C)nnc12 (centres undefined),20*,2,3,0,-3,3
CCOC(=O)c1nc(Nc2ccc(C(=O)O)cc2)c2ccccc2n1,14*,6,-17,6,11,1
CCNC(=S)N1CCn2c(nc3ccccc32)C1,12*,9,-2,-4,3,4
COc1ccc(OC)c(/C=C/c2ccc3cccc(O)c3n2)c1,/,0,1,-1,/,2
COc1cccc(C=NNC(=O)C(=O)Nc2ccccc2OC(F)(F)C(F)F)c1,/,/,/,/,-35,/
CC(NC(=O)c1ccccc1Cl)c1nnc(SCC(=O)Nc2ccc(C(=O)O)cc2)n1C (centres undefined),16*,2,-4,-5,1,-3
Nc1sc(-c2ccccc2)cc1C(=O)N/N=C/c1ccc(Cl)cc1,13*,/,/,9,/,/
